From paper PMC3823235 (Biochemistry, 2013)
Like-named read-outs stand apart in the source and are kept apart here.

Columns and labels:
[1] = test system: CCRF-CEM human leukemia cell lines; settings: read-out: IC50, cell-based growth inhibition; reported as low as; cited from earlier work
[2] = target: recombinant human aminoimidazole carboxamide ribonucleotide transformylase (hAICAR Tfase) (Homo sapiens, UniProt P31939); assay: hAICAR Tfase enzyme inhibition assay; type: biochemical
Outline: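 Recombinant human enzyme; method otherwise follows earlier work. Reaction kinetics followed for 2 min after initiation. Ki obtained from Dixon plots.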

CCRF-CEM/FPGS^- = assay: Growth inhibition assay, FPGS-deficient mutant cells; type: cell-based, human; settings: read-out: CCRF-CEM/FPGS^- IC50, (−) T, (−) H
[3] = test system: CCRF-CEM human leukemia cell lines; assay: Growth inhibition assay, CCRF-CEM; type: cell-based
[4] = alleviated by folic acid co-supplementation; cited from earlier work
[5] = test system: anti-folate resistant human leukemia cell lines; settings: cited from earlier work
CCRF-CEM/MTX = assay: Growth inhibition assay, RFC-deficient mutant cells; type: cell-based, human; settings: read-out: CCRF-CEM/MTX IC50, (−) T, (−) H
GAR Tfase = settings: read-out: Ki, GAR Tfase; cited from earlier work
[6] = test system: solid murine and human tumors; settings: tumors that did not respond to methotrexate; cited from earlier work
[7] = read-out: Inhibition Ki, hAICAR Tfase, Dixon plots
[8] = read-out: CCRF-CEM IC50, (+) T, (−) H, with thymidine, no hypoxanthine
[9] = read-out: CCRF-CEM IC50, (−) T, (+) H, no thymidine, with hypoxanthine
[10] = read-out: CCRF-CEM IC50, (−) T, (−) H, Table 1, no thymidine, no hypoxanthine
[11] = read-out: CCRF-CEM IC50, (−) T, (−) H, Table 2, parent cell line

Sequence of recombinant human aminoimidazole carboxamide ribonucleotide transformylase (hAICAR Tfase) (P31939 whole entry): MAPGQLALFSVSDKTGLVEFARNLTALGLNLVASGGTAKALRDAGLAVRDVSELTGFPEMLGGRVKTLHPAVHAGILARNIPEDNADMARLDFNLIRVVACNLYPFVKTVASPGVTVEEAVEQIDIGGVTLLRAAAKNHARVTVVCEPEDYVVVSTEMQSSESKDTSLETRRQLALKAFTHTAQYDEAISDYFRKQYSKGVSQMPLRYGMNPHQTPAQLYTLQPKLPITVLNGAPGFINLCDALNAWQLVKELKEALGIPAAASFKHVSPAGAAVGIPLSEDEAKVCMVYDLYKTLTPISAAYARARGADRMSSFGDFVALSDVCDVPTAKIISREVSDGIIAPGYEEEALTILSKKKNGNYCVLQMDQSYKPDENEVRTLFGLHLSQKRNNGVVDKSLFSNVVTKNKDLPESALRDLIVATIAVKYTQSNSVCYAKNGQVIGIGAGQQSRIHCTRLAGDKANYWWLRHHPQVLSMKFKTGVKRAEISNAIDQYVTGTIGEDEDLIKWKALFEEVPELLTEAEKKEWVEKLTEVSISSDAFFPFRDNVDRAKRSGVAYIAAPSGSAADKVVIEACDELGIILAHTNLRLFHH

| Structure (SMILES) | Ki [2, 7] [nM] | IC50 (CCRF-CEM/FPGS^-; FPGS-deficient mutant) [nM] | IC50 (CCRF-CEM/MTX) [nM] | IC50 [3, 8] [nM] | IC50 [3, 9] [nM] | IC50 [3, 10] [nM] | further results |
| --- | --- | --- | --- | --- | --- | --- | --- |
| Nc1nc2c(c(=O)[nH]1)C[C@@H](CCc1ccc(C(=O)N[C@@H](CCC(=O)O)C(=O)O)cc1)CN2 [3 Lometrexol, Lometrexol] |  |  |  |  |  |  | IC50 [1]: 2.9 nM; Ki [2]: > 100000 nM; IC50 (CCRF-CEM/FPGS^-; Homo sapiens, CCRF-CEM): > 10000 nM; IC50 ([3]; Homo sapiens, CCRF-CEM, read-out: CCRF-CEM IC50, (−) T, (+) H): > 10000 nM; Adverse effect in patients [4]: some patients suffered cumulative myelosuppression |
| COc1cc(NCc2ccc3nc(N)nc(N)c3c2C)cc(OC)c1OC [neutrexin (trimetrexate), trimetrexate] |  |  |  |  |  |  | Sensitivity of resistant cells with 90–99% loss of FPGS activity [5]: marked hypersensitivity |
| Nc1nc(N)c(CCCCc2ccc(C(=O)NC(CCC(=O)O)C(=O)O)cc2)c(=O)[nH]1 (stereo not shown) [DDACTHF] | 20000 | > 10000 | > 100000 | 3600 | > 10000 | 2700 | IC50 [3, 11]: 2700 nM |
| Nc1nc2ccc(CC(C=O)c3ccc(C(=O)N[C@@H](CCC(=O)O)C(=O)O)cc3)cc2c(=O)[nH]1 (stereo partly shown) [compound 4, 10-formyl-TDAF] |  |  |  |  |  |  | Ki (GAR Tfase): 260 nM |
| Nc1nc(N)c(CCCC(C(=O)C(F)(F)F)c2ccc(C(=O)N[C@@H](CCC(=O)O)C(=O)O)cc2)c(=O)[nH]1 (stereo partly shown) [compound 5, 10-CF3CO-DDACTHF] | > 100000 | > 10000 |  | 17 | > 10000 | 16 | Ki (GAR Tfase): 15 nM |
| CS[C@H](CCCc1c(N)nc(N)[nH]c1=O)c1ccc(C(=O)NC(CCC(=O)O)C(=O)O)cc1 (stereo partly drawn) [10R-8, 10R-methylthio-DDACTHF] | > 100000 |  | 70 | 80 | > 10000 | 80 | IC50 ([3]; read-out: IC50, CCRF-CEM growth inhibition): 80 nM |
| Nc1nc2c(c(=O)[nH]1)CC(CCc1ccc(C(=O)N[C@@H](CCC(=O)O)C(=O)O)cc1)CN2 (stereo partly shown) [DDATHF, 5,10-dideaza-5,6,7,8-tetrahydrofolic acid] |  |  |  |  |  |  | In vivo antitumor effect [6]: effective in vivo against solid murine and human tumors |
| CS[C@@H](CCCc1c(N)nc(N)[nH]c1=O)c1ccc(C(=O)NC(CCC(=O)O)C(=O)O)cc1 (stereo partly drawn) [10S-7, 10S-methylthio-DDACTHF] | > 100000 | 5000 | 60 | 70 | > 10000 | 50 | IC50 [3, 11]: 60 nM |
